Calls of active or inactive are those of the source. The calls are words filed in the database; no cut-off is given here.
Columns and labels:
Calf thymus DNA [1] = test: Binding affinity to calf thymus DNA assessed as intercalation by measuring decrease in DNA intensity by circular dichroism spectroscopy; format: nucleic-acid assay; conditions: Bos taurus
Calf thymus DNA [2] = test: Displacement of ethidium bromide from calf thymus DNA assessed as quenching constant upto 85 uM by fluorescence based spectroscopic analysis; format: nucleic-acid assay; conditions: Bos taurus
Calf thymus DNA [3] = test: Binding affinity to calf thymus DNA assessed as intercalation by measuring hypochromic shift at 20 uM by UV-vis spectrophotometric method relative to control; format: nucleic-acid assay; conditions: Bos taurus
RXF 393 = test: Antiproliferative activity against human RXF 393 cells assessed as cell growth at 0.00000001 M incubated for 48 hrs by SRB assay relative to control; format: functional; conditions: dose 10 nM, read-out: Activity
OVCAR-3 = test: Antiproliferative activity against human OVCAR-3 cells assessed as cell growth at 0.00000001 M incubated for 48 hrs by SRB assay relative to control; format: functional; conditions: dose 10 nM, read-out: Activity
Hs-578T [4] = test: Antiproliferative activity against human Hs-578T cells assessed as cell growth inhibition by measuring lethal concentration incubated for 48 hrs by sulforhodamine B assay; format: functional; conditions: read-out: LC50 (the source's name)
RPMI-8226 [5] = test: Antiproliferative activity against human RPMI-8226 cells assessed as cell growth at 0.00000001 M incubated for 48 hrs by SRB assay relative to control; format: functional; conditions: dose 10 nM, read-out: Activity
NCI-H522 [6] = test: Antiproliferative activity against human NCI-H522 cells assessed as cell growth inhibition by measuring lethal concentration incubated for 48 hrs by sulforhodamine B assay; format: functional; conditions: read-out: LC50 (the source's name)
UO-31 [7] = test: Growth inhibition against human UO-31 cells assessed as total growth inhibitory concentration incubated for 48 hrs by sulforhodamine B assay; format: functional
SF-268 [8] = test: Growth inhibition against human SF-268 cells assessed as total growth inhibitory concentration incubated for 48 hrs by sulforhodamine B assay; format: functional
MDA-MB-468 = test: Growth inhibition against human MDA-MB-468 cells incubated for 48 hrs by sulforhodamine B assay; format: functional
UO-31 [9] = test: Growth inhibition against human UO-31 cells incubated for 48 hrs by sulforhodamine B assay; format: functional
SF-295 = test: Growth inhibition against human SF-295 cells incubated for 48 hrs by sulforhodamine B assay; format: functional
SR [10] = test: Growth inhibition against human SR cells incubated for 48 hrs by sulforhodamine B assay; format: functional
MOLT-4 = test: Growth inhibition against human MOLT-4 cells incubated for 48 hrs by sulforhodamine B assay; format: functional
EKVX = test: Antiproliferative activity against human EKVX cells assessed as cell growth at 0.0000001 M incubated for 48 hrs by SRB assay relative to control; format: functional; conditions: dose 100 nM, read-out: Activity
Summary of the method: (§1)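 NCI-60 five-dose screen (10^-4 to 10^-8 M). Cells grown in RPMI 1640 with 5% FBS and 2 mM L-glutamine, plated at 5,000-40,000 cells/well and preincubated 24 h. Drug given from DMSO stock, then 48 h at 37 °C, 5% CO2. For adherent lines, cells fixed with cold TCA, SRB-stained and read at 515 nm. Percent growth taken against time-zero and untreated control.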

NCI-H522 [11] = test: Antiproliferative activity against human NCI-H522 cells assessed as cell growth at 0.0000001 M incubated for 48 hrs by SRB assay relative to control; format: functional; conditions: dose 100 nM, read-out: Activity
HCT-15 [12] = test: Antiproliferative activity against human HCT-15 cells assessed as cell growth at 0.0000001 M incubated for 48 hrs by SRB assay relative to control; format: functional; conditions: dose 100 nM, read-out: Activity; summary of the method: as §1
SF-268 [13] = test: Antiproliferative activity against human SF-268 cells assessed as cell growth at 0.0000001 M incubated for 48 hrs by SRB assay relative to control; format: functional; conditions: dose 100 nM, read-out: Activity
A498 = test: Antiproliferative activity against human A498 cells assessed as cell growth at 0.0000001 M incubated for 48 hrs by SRB assay relative to control; format: functional; conditions: dose 100 nM, read-out: Activity
Summary of the method: (§2)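 NCI-60 five-dose screen over 10^-4–10^-8 M (10-fold dilutions). Cells grown in RPMI 1640 with 5% FBS and 2 mM L-glutamine, seeded at 5,000–40,000 cells/well and preincubated 24 h. Drug from DMSO stock, 48 h at 37 °C, 5% CO2. Adherent cells TCA-fixed and stained with 0.4% SRB; A515 read. Percent growth = (Ti−Tz)/(C−Tz)×100, or (Ti−Tz)/Tz×100 when Ti<Tz.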

SR [14] = test: Antiproliferative activity against human SR cells assessed as cell growth at 0.000001 M incubated for 48 hrs by SRB assay relative to control; format: functional; conditions: read-out: Activity
SF-539 = test: Antiproliferative activity against human SF-539 cells assessed as cell growth at 0.000001 M incubated for 48 hrs by SRB assay relative to control; format: functional; conditions: read-out: Activity
Malme-3M = test: Antiproliferative activity against human Malme-3M cells assessed as cell growth at 0.000001 M incubated for 48 hrs by SRB assay relative to control; format: functional; conditions: read-out: Activity
RPMI-8226 [15] = test: Antiproliferative activity against human RPMI-8226 cells assessed as cell growth at 0.00001 M incubated for 48 hrs by SRB assay relative to control; format: functional; conditions: read-out: Activity
IGROV-1 = test: Antiproliferative activity against human IGROV-1 cells assessed as cell growth at 0.00001 M incubated for 48 hrs by SRB assay relative to control; format: functional; conditions: read-out: Activity
MCF7 = test: Antiproliferative activity against human MCF7 cells assessed as cell growth at 0.00001 M incubated for 48 hrs by SRB assay relative to control; format: functional; conditions: read-out: Activity
SR [16] = test: Antiproliferative activity against human SR cells assessed as cell growth at 0.0001 M incubated for 48 hrs by SRB assay relative to control; format: functional; conditions: read-out: Activity
HCT-15 [17] = test: Antiproliferative activity against human HCT-15 cells assessed as cell growth at 0.0001 M incubated for 48 hrs by SRB assay relative to control; format: functional; conditions: read-out: Activity; summary of the method: as §1
M14 = test: Antiproliferative activity against human M14 cells assessed as cell growth at 0.0001 M incubated for 48 hrs by SRB assay relative to control; format: functional; conditions: read-out: Activity
MDA-MB-435 = test: Antiproliferative activity against human MDA-MB-435 cells assessed as cell growth at 0.0001 M incubated for 48 hrs by SRB assay relative to control; format: functional; conditions: read-out: Activity
ACHN = test: Antiproliferative activity against human ACHN cells assessed as cell growth at 0.0001 M incubated for 48 hrs by SRB assay relative to control; format: functional; conditions: read-out: Activity; summary of the method: as §2
PC-3 = test: Antiproliferative activity against human PC-3 cells assessed as cell growth at 0.0001 M incubated for 48 hrs by SRB assay relative to control; format: functional; conditions: read-out: Activity
Hs-578T [18] = test: Antiproliferative activity against human Hs-578T cells assessed as cell growth at 0.0001 M incubated for 48 hrs by SRB assay relative to control; format: functional; conditions: read-out: Activity
Summary of the method: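 NCI-60 five-dose mode, 10^-4 to 10^-8 M in 10-fold steps. RPMI 1640, 5% FBS, 2 mM L-glutamine; 24 h preincubation, then 48 h drug exposure at 37 °C. Stocks in DMSO at 400× the top concentration, diluted in medium with gentamicin. TCA fixation, SRB staining, absorbance at 515 nm. Percent growth from time-zero (Tz), control (C) and test (Ti) readings.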

BT-549 = test: Antiproliferative activity against human BT-549 cells assessed as cell growth at 0.0001 M incubated for 48 hrs by SRB assay relative to control; format: functional; conditions: read-out: Activity; summary of the method: as §2

| Compound | Activity (Calf thymus DNA [1]) | Kq (Calf thymus DNA [2]) | Activity (Calf thymus DNA [3]) [%] | growth at 0.01 µM (RXF 393) [%] | growth at 0.01 µM (OVCAR-3) [%] | CC50 (Hs-578T [4]) [nM] | growth at 0.01 µM (RPMI-8226 [5]) [%] | CC50 (NCI-H522 [6]) [nM] | TGI (UO-31 [7]) [nM] | TGI (SF-268 [8]) [nM] | GI50 (MDA-MB-468) [nM] | GI50 (UO-31 [9]) [nM] | GI50 (SF-295) [nM] | GI50 (SR [10]) [nM] | GI50 (MOLT-4) [nM] | growth at 0.1 µM (EKVX) [%] | growth at 0.1 µM (NCI-H522 [11]) [%] | growth at 0.1 µM (HCT-15 [12]) [%] | growth at 0.1 µM (SF-268 [13]) [%] | growth at 0.1 µM (A498) [%] | also measured |
| --- | --- | --- | --- | --- | --- | --- | --- | --- | --- | --- | --- | --- | --- | --- | --- | --- | --- | --- | --- | --- | --- |
| COc1ccc(-c2cn3ccnc3c(-c3ccc4ncn(C5CCCCC5)c4c3)n2)cc1 | Active | 0.82 10^12/M/s | 20.8 | 102 | 100 | > 100000 | 104 | > 100000 | > 100000 | > 100000 | 863 | 1350 | 361 | 890 | 2660 | 89 | 87 | 99 | 92 | 92 | growth at 1 µM (SR [14]): 48%; growth at 1 µM (SF-539): 35%; growth at 1 µM (Malme-3M): 53%; growth at 10 µM (RPMI-8226 [15]): 10%; growth at 10 µM (IGROV-1): 19%; growth at 10 µM (MCF7): 16%; growth at 100 µM (SR [16]): 16%; growth at 100 µM (HCT-15 [17]): 13%; growth at 100 µM (M14): 8%; growth at 100 µM (MDA-MB-435): 11%; growth at 100 µM (ACHN): 23%; growth at 100 µM (PC-3): 24%; growth at 100 µM (Hs-578T [18]): -3%; growth at 100 µM (BT-549): -6% |
| c1ccc(Cn2cnc3ccc(-c4nc(-c5ccc6c(c5)ncn6C5CCCCC5)cn5ccnc45)cc32)cc1 | Active | 0.74 10^12/M/s | 15.3 | 101 | 101 | > 100000 | 108 | > 100000 | 4550 | > 100000 | 1920 | 1720 | 1420 | 1680 | 1670 | 91 | 90 | 96 | 94 | 101 | growth at 1 µM (SR [14]): 63%; growth at 1 µM (SF-539): 53%; growth at 1 µM (Malme-3M): 91%; growth at 10 µM (RPMI-8226 [15]): -29%; growth at 10 µM (IGROV-1): 3%; growth at 10 µM (MCF7): 2%; growth at 100 µM (SR [16]): 6%; growth at 100 µM (HCT-15 [17]): 3%; growth at 100 µM (M14): 6%; growth at 100 µM (MDA-MB-435): 2%; growth at 100 µM (ACHN): 23%; growth at 100 µM (PC-3): -3%; growth at 100 µM (Hs-578T [18]): 12%; growth at 100 µM (BT-549): -68% |

From ChEMBL document CHEMBL5247578, “Effective synthesis of benzimidazoles-imidazo[1,2-a]pyrazine conjugates: A comparative study of mono-and bis-benzimidazoles for antitumor activity” (Eur J Med Chem, 2019)
